Assay results: ChEMBL document CHEMBL4052819 (2017)
Values after ≈ are worked out from the molar mass of the structure shown. Active and inactive are the calls of the source. The calls are words filed in the database; no cut-off is given here. Non-standard residues stand in square brackets, D forms with d. Residues, ends and D or L forms follow the SMILES beside them. Cha = N[C@@H](CC1CCCCC1)C(=O)O; Dab = NCC[C@H](N)C(=O)O

Experiments:
Format in all cases: functional
Acinetobacter baumannii = assay: Antibacterial activity against carbapenem-resistant Acinetobacter baumannii clinical isolate expressing beta-lactamase OXA-23, 24/40 after 18 to 20 hrs by broth microdilution method
In short: (§1)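 Broth microdilution in tryptic soy broth: 2-fold dilutions mixed 1:1 with ~1.5 × 10^5 CFU/mL bacterial suspension in TSB, final 0.5–32 μg/mL, 37 °C for 18–20 h. MIC = lowest concentration with no visible growth. At least three independent experiments, one replicate each.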

Staphylococcus aureus [1] = assay: Antibacterial activity against methicillin-resistant Staphylococcus aureus ATCC 43300 after 18 to 20 hrs by broth microdilution method; in short: as §1
Escherichia coli [2] = assay: Antibacterial activity against Escherichia coli ATCC 25922 after 18 to 20 hrs in presence of 95% serum by broth microdilution method
In short: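 Same microdilution with human serum as medium: compound 2-fold diluted in 100% serum, mixed 1:1 with 90% serum holding ~1.5 × 10^5 CFU/mL, giving 95% serum and final 0.5–64 μg/mL. MIC read as no visible growth after incubation as for the broth test.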

Pseudomonas aeruginosa [3] = assay: Bactericidal activity against Pseudomonas aeruginosa ATCC 27853 at 8 ug/ml after 24 hrs by time-kill assay
In short: (§2)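 Time-kill at 8, 16 and 32 μg/mL; survivors counted on tryptic soy agar at 0, 2, 4, 6 and 24 h. Three independent experiments, one replicate each.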

Escherichia coli [4] = assay: Antibacterial activity against Escherichia coli ATCC 25922 in presence of 100% serum after 12 hrs by broth microdilution method; settings: ATCC 25922, 12 h
In short: (§3)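 Serum stability: compound added to 100% human serum at final 64 μg/mL, held at 37 °C, sampled at 0, 6, 12 and 24 h. […] Residual activity compared with untreated control.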

Pseudomonas aeruginosa [5] = assay: Bactericidal activity against Pseudomonas aeruginosa ATCC 27853 at 16 to 32 ug/ml after 24 hrs by time-kill assay; in short: as §2
Escherichia coli [6] = assay: Antibacterial activity against Escherichia coli ATCC 25922 in presence of 100% serum measured immediately post compound addition in serum by broth microdilution method; in short: as §3
Pseudomonas aeruginosa [7] = assay: Antibiofilm activity against Pseudomonas aeruginosa ATCC 27853 established catheter-associated biofilm model at 40 times MIC after 72 hrs relative to control
Escherichia coli [8] = assay: Antibacterial activity against Escherichia coli ATCC 25922 in presence of 100% serum after 24 hrs by broth microdilution method; settings: ATCC 25922, 24 h; in short: as §3
Escherichia coli [9] = assay: Antibacterial activity against carbapenem-resistant Escherichia coli clinical isolate expressing beta-lactamase KPC3, TEM1 after 18 to 20 hrs by broth microdilution method; in short: as §1
Staphylococcus aureus [10] = assay: Bactericidal activity against Staphylococcus aureus ATCC 29213 at 32 ug/ml after 4 hrs by time-kill assay relative to control; in short: as §2
Staphylococcus aureus [11] = assay: Induction of cytoplasmic membrane depolarization in Staphylococcus aureus ATCC 29213 at >= 16 ug/ml by DiSC3(5) probe-based fluorescence assay
In short: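 S. aureus ATCC 29213 grown in TSB at 37 °C with shaking (200 rpm) for ~5 h after 1/100 dilution of an overnight culture. Cells washed twice in 5 mM HEPES (pH 7.2) with 5 mM glucose and resuspended in the same buffer. Loaded with 0.5 μM DiSC3(5) for 15 min at room temperature, then 100 mM KCl added. Compound given at 8–64 μg/mL final. Fluorescence read at ex 622/em 670 nm. Three independent experiments, ANOVA with Tukey HSD.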

Pseudomonas aeruginosa [12] = assay: Induction of cytoplasmic membrane depolarization in Pseudomonas aeruginosa ATCC 27853 at >= 16 ug/ml by DiSC3(5) probe-based fluorescence assay
Staphylococcus aureus [13] = assay: Antibiofilm activity against methicillin-resistant Staphylococcus aureus LAC established catheter-associated biofilm model at 20 times MIC after 72 hrs relative to control
Pseudomonas aeruginosa [14] = assay: Bactericidal activity against Pseudomonas aeruginosa ATCC 27853 at 8 ug/ml after 2 hrs by time-kill assay relative to control; in short: as §2

CC(C)C[C@H](NC(=O)[C@@H](Cc1ccccc1)NC(=O)[C@H](CCN)NC(=O)[C@H](Cc1ccccc1)NC(=O)[C@H](CCN)NC(=O)[C@@H](N)CC1CCCCC1)C(=O)N[C@@H](CCN)C(=O)N[C@H](CC(C)C)C(=O)N[C@@H](Cc1ccccc1)C(=O)N[C@@H](CO)C(N)=O (H-[Cha][Dab]F[Dab][dF]L[Dab][dL]FS-NH2)
MIC (Acinetobacter baumannii): 0.5 µg/mL (≈ 0.408 µM) | MIC (Staphylococcus aureus [1]): 4 µg/mL (≈ 3.26 µM) | MIC (Escherichia coli [2]): 8 µg/mL | Activity (Pseudomonas aeruginosa [3]): inactive | MIC (Escherichia coli [4]): 4 to 8 µg/mL | Activity (Pseudomonas aeruginosa [5]): Active | MIC (Escherichia coli [6]): 4 to 8 µg/mL | Activity (Pseudomonas aeruginosa [7]): 2.6 deltalog10CFU/ml | MIC (Escherichia coli [8]): 8 µg/mL | MIC (Escherichia coli [9]): 0.5 to 1 µg/mL (≈ 0.408 to 0.816 µM) | Activity (Staphylococcus aureus [10]): 5.4 deltalog10CFU/ml | Activity (Staphylococcus aureus [11]): Active | Activity (Pseudomonas aeruginosa [12]): Active | Activity (Staphylococcus aureus [13]): 5 deltalog10CFU/ml | Activity (Pseudomonas aeruginosa [14]): 2.2 deltalog10CFU/ml
